KCNK9 inh = KCNK9 potassium channel inhibitors, primary screen, HEK293 cells, thallium flux; FluxOR thallium flux fluorescence; active compounds read low; B-score at 10 µM; 1.2% of 310,000 active;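 active means ratio B-score over 3 SD below the library mean, with starting fluorescence within 5 SD of its mean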;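 further: negative B-score means less thallium flux so channel inhibition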
Target sequence (Q9NPC2 whole entry, looked up): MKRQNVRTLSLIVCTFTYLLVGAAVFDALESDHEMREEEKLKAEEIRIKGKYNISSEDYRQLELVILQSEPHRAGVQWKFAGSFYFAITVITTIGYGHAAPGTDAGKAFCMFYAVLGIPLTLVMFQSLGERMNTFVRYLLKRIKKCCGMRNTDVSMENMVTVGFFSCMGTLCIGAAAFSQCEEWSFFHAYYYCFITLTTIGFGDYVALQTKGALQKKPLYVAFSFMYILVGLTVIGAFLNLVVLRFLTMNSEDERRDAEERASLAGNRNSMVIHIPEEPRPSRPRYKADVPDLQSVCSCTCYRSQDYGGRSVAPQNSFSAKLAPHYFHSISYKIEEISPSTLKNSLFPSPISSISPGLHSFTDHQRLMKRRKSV
KCNK3 inh = human KCNK3 channel inhibitors, primary screen, CHO cells, FluxOR thallium flux, B-score; FluxOR fluorescence; active compounds read low; B-score at 10 µM; 0.84% of 340,000 active; AID 602410, 2012;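 active means B-score under library mean minus 4 SD, starting fluorescence ratio at most library mean plus 5 SD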;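 further: more negative B-score means stronger inhibition of thallium flux through KCNK3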
KCNQ1 act = potentiators or activators of KCNQ1 channel, primary screen, cell-based, thallium flux, high-throughput | AID 2648, 2010 | 0.35% of 310,000 active | CHO-K1 KCNQ1, thallium flux FluxOR fluorescence; active compounds read high | Potassium voltage-gated channel subfamily KQT member 1 (Homo sapiens), P51787 | B-score at 10 µM;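 active means fluorescence ratio B-score, a plate-corrected score, at least three library SD, with initial intensity B-score within 5 SD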
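Test system: CHO-K1 cells stably expressing KCNQ1 / Medium: assay buffer / Also added: depolarizing K+/Tl+ stimulus, K2SO4 and Tl2SO4 each 12.5 mM in 5x stock / Incubation: 90 min dye loading and 20 min compound exposure, both at room temperature / Signal: thallium influx via FluxOR fluorescence, kinetic imaging / Evaluation: B score of baseline-normalized fluorescence ratio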
KCNQ1 inh = inhibitors of human KCNQ1 channel, primary screen, cell-based, thallium flux, high-throughput | B-score at 10 µM | Potassium voltage-gated channel subfamily KQT member 1 (Homo sapiens), P51787 | CHO-K1 KCNQ1, FluxOR thallium flux fluorescence; active compounds read high | 1.3% of 310,000 active;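 active means compounds whose thallium flux B-score, printed positive for inhibition, exceeds three library SD while starting fluorescence stays within three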;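 further: channel opened by potassium depolarization with thallium stimulus after 20 min compound exposure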
Kir21 inh = inhibitors of mouse Kir2.1 inward-rectifier potassium channel. B-score at 10 µM. Inward rectifier potassium channel 2 (Mus musculus), P35561. AID 1672, 2009. 0.85% of 310,000 active. HEK293-Kir2.1, FluxOR thallium flux fluorescence; active compounds read low;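 active means fluorescence ratio B-score at or below minus 3 SD of library scores, with starting-brightness B-score within 2 SD, cut at about -4.2 in these data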;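 further: channel flux triggered by added potassium and thallium sulfate stimulus; B-score of peak minus minimum fluorescence over baseline after thallium stimulus; more negative B-score means stronger Kir2.1 block with less thallium influx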
hERG rescue = hERG rescue from dofetilide block, primary screen, cell-based, CHO-hERG, FluxOR thallium flux, dofetilide IC70; AID 1511, 2009; Voltage-gated inwardly rectifying potassium channel KCNH2 (Homo sapiens), Q12809; activation (rescue from dofetilide block), less the hit threshold, % at 10 µM; 0.51% of 310,000 active; dofetilide IC70 present;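 active means activation above the mean of controls blocked by dofetilide plus 5 SD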;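 further: thallium influx through hERG after potassium depolarization seen as dye fluorescence rise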
Large screens that a line does not name were inactive; ! = not confirmed by another sample. Most compounds without a hit are left out; they make up all but 3.7% or so of the library.

CCOC(=O)CSC1=C(C#N)C(c2ccc(Cl)cc2)CC(=O)N1 (stereo unspecified)	Kir21 inh -8.8
O=C1C(Cl)=C(N2CCC(C(=O)O)CC2)C(=O)c2ccccc21	KCNQ1 inh 6
CN(C)CCCNc1nc2sc3c(c2c(=O)n1CCc1ccccc1)CCCCC3	Kir21 inh -5.4
COc1ccccc1C(=O)NNC(=O)C(=O)NC(C)(C)C	KCNQ1 act 9, hERG rescue 7.4
CC(=O)N1CCSc2ccc(S(=O)(=O)Nc3cccc(C)c3)cc21	none
Cc1ccc(NC(=S)NC(=O)c2sc3ccccc3c2Cl)c(C(=O)O)c1	KCNQ1 act 9, hERG rescue 8.6 (no result: KCNK3 inh)
CN(CC(=O)Nc1ccc(F)cc1)CC(=O)N1CCCCCC1	none (no result: KCNK9 inh, KCNQ1 act, KCNQ1 inh, Kir21 inh, hERG rescue)
CCCC(=O)NC1=C(Cl)C(=O)c2ccccc2C1=O	KCNK3 inh -9.26 (no result: KCNK9 inh, KCNQ1 act, KCNQ1 inh, Kir21 inh, hERG rescue)
CC(NC(=O)C1CCC1)c1ccc(Br)cc1 (stereo unspecified)	none
Cc1cc(NC(=O)CSCC(=O)Nc2ccccc2Oc2ccccc2)no1	Kir21 inh -4.8
CC(=O)c1c(N2CCCC2)[nH]c(-c2ccccc2)nc1=S	KCNQ1 act 9, hERG rescue 7.3
COc1ccc(/C=C2/Sc3ccc(C(=O)NCCCN4CCOCC4)cc3NC2=O)cc1OC	none
S=C1N(c2ccccc2)C(c2ccccc2)N2CCCN12 (stereo unspecified)	KCNQ1 act 8
CCC(C)(C)NC(=O)C(c1ccc(OC)cc1)N(C(=O)CCC(=O)Nc1cc(C)on1)c1cccc(F)c1 (stereo unspecified)	none
CC1CCCN(C(=O)c2ccc3ncsc3c2)C1 (stereo unspecified)	none (no result: KCNK9 inh, KCNQ1 act, KCNQ1 inh, Kir21 inh, hERG rescue)
COc1ccccc1-n1c(-c2ccccc2)c[n+]2c1CCc1ccccc1-2	KCNK9 inh -7.79, KCNK3 inh -9.48!, KCNQ1 inh 9!, Kir21 inh -13.6
O=C1CCC(C(=O)Nc2ccc([N+](=O)[O-])cc2)N1 (stereo unspecified)	none (no result: KCNK9 inh, KCNQ1 act, KCNQ1 inh, Kir21 inh, hERG rescue)
Cc1cc(C)nc(N2CCCC(C(=O)NCc3ccccc3)C2)n1 (stereo unspecified)	hERG rescue 5.2
CCn1c(=NC(=O)CN2C(=O)CCC2=O)sc2c(OC)ccc(OC)c21	none
Cc1ccc(CNC(=O)C2CCCN(c3nc(C)cc(C)n3)C2)cc1 (stereo unspecified)	none
Cc1cc(N)nc(C)c1C#N	none
Cc1oc2c(cc(NS(=O)(=O)c3ccc(C(C)C)cc3)c3ccccc32)c1C(=O)O	KCNQ1 inh 9
CCCN(Cc1ccccc1)C(=S)Nc1ccc(SC(F)F)cc1	KCNQ1 inh 6
Cc1cccc(CN2CCC(C(=O)Nc3ccc(Oc4cccnc4)cc3)CC2)c1	Kir21 inh -4.3
CCN1C(=O)C(CC(=O)Nc2ccc(OC)cc2)N(CCc2ccc(OC)cc2)C1=S (stereo unspecified)	KCNQ1 inh 6
Cc1ccc(CSCC(=O)NCc2ccc(F)cc2)cc1	none
O=C(C1CC(=O)N(c2ccccc2F)C1)N1CCOCC1 (stereo unspecified)	none (no result: KCNK9 inh, KCNQ1 act, KCNQ1 inh, Kir21 inh, hERG rescue)
COc1ccc(C2(C(=O)NCCc3ccccc3)CCCC2)cc1OC	none
Cc1cc(C(=O)OC(C(=O)Nc2cccc(C(F)(F)F)c2)c2ccccc2)c(C)o1 (stereo unspecified)	KCNQ1 inh 9
CCOC(=O)c1sc2nccc(N(C)C)c2c1N=CNOCc1c(F)cccc1Cl	KCNQ1 inh 8
CN(CC(=O)NC(=O)NC1CCCCC1)Cc1ccccc1	none (no result: KCNK9 inh, KCNQ1 act, KCNQ1 inh, Kir21 inh, hERG rescue)
O=c1[nH]c(CN2CCN(c3ncccn3)CC2)nc2c(Br)cc(Br)cc12	KCNK9 inh -7.52
S=C(Nc1ccc2nsnc2c1)NC1CCCCC1	none
C[C@H](CO)N1C[C@H](C)[C@@H](CN(C)S(=O)(=O)c2ccc(F)cc2)Oc2ccc(NC(=O)C3CC3)cc2C1=O	none (no result: KCNK9 inh, KCNQ1 act, KCNQ1 inh, Kir21 inh, hERG rescue)
COc1ccccc1N1CCN(CC(O)COCCOc2ccc(Br)cc2)CC1 (stereo unspecified)	none
COc1cc(NC(=S)NCCC(c2ccccc2)c2ccccc2)c(OC)cc1Cl	none
CN(C)c1cccc(C(=O)OCC(=O)Nc2ccccc2-c2ccccc2)c1	none
Clc1ccccc1CSc1nnc(-c2cccnc2)n1Cc1ccco1	Kir21 inh -4.4
O=C(CSCc1ccco1)Nc1cc(C(F)(F)F)ccc1N1CCOCC1	KCNK9 inh -6.7
O=C(CSc1ncnc2scc(-c3ccc(Cl)cc3)c12)NCc1ccc2c(c1)OCO2	KCNK3 inh -9.9
C[C@H](CO)N1C[C@H](C)[C@@H](CN(C)Cc2ccncc2)Oc2c(NC(=O)Cc3ccccc3)cccc2C1=O	KCNK3 inh -10.6 (no result: KCNK9 inh, KCNQ1 act, KCNQ1 inh, Kir21 inh, hERG rescue)
Cc1cccc(NC(=O)c2ccc(COc3ccc4ccccc4c3)o2)n1	none
Clc1ccc2nc(C3CCN(Cc4ccccc4)CC3)[nH]c2c1	Kir21 inh -6.78
O=C(NCc1nc2ccccc2[nH]1)c1ccc(S(=O)(=O)N2CCCC2)cc1	hERG rescue 8.1
CCOC(=O)c1c(S(=O)(=O)N2CCCCCC2)c(C)n(C)c1C	none
Cc1nc2ccccc2c2oc(C(=O)Nc3ccc(C(C)C)cc3)cc12	KCNQ1 inh 9
c1ccc(-c2cc(N3CCOCC3)nc3ccccc23)cc1	KCNQ1 inh 6
COc1ccc(CNC(=O)COC(=O)Cc2ccc(Br)cc2)cc1	none (no result: KCNK9 inh, KCNQ1 act, KCNQ1 inh, Kir21 inh, hERG rescue)
C(=C\c1ccccc1)/CSc1nnc(-c2cnccn2)n1Cc1ccco1	Kir21 inh -5.3
NC(=O)Nc1ccc(C(=O)OCC(=O)Nc2ccc([N+](=O)[O-])cc2C(F)(F)F)cc1	none
CCOc1ccc(-n2cc(-c3ccccc3)c3c(=O)[nH]cnc32)cc1	none
COc1ccc(OC(=O)c2cccnc2)cc1	none
CCOC(=O)c1cnc2c(OC)cccc2c1Oc1ccccc1	Kir21 inh -7.9
CSc1ccccc1NC(=O)CN(C)Cc1cc(=O)n2ccsc2n1	none
O=C(Nc1cccc2ccccc12)N1CCN(c2ccc(F)cc2)CC1	none
O=C(N/N=C/c1cccs1)c1ccccn1	none
CCN(CC(=O)Nc1cc(Cl)ccc1Cl)C(=O)c1ccc(-n2cccn2)cc1	none (no result: KCNK9 inh, KCNQ1 act, KCNQ1 inh, Kir21 inh, hERG rescue)
CC(=O)C1CCC2C3CC=C4N(C)C(=O)CCC4(C)C3CCC12C (stereo unspecified)	none (no result: KCNK9 inh, KCNQ1 act, KCNQ1 inh, Kir21 inh, hERG rescue)
S=c1nc(-c2ccccc2)n(CCCN2CCOCC2)c2c1CCCC2	hERG rescue 6.8
COc1ccc(Br)cc1CN(C)CC(=O)Nc1cccc(S(N)(=O)=O)c1	Kir21 inh -4.58
CCOC(=O)CSc1nc2c(sc(=S)n2-c2ccc(OCC)cc2)c(=O)[nH]1	none
Cc1ccc(S(=O)(=O)Nc2cc(Cl)c(O)cc2C)cc1	Kir21 inh -5.6
O=C(Nc1ccccc1)OCCCCOC(=O)Nc1ccccc1	none (no result: KCNK9 inh, KCNQ1 act, KCNQ1 inh, Kir21 inh, hERG rescue)

Source: PubChem BioAssay (Johns Hopkins Ion Channel Center)
